Measurements collected from several papers.
Each line is one published result; the experiments were not run side by side.
Target: Serine/threonine-protein kinase BRSK1 (BRSK1, Homo sapiens, UniProt Q8TDC3)
Residues used in one study (Q8TDC3 1-778): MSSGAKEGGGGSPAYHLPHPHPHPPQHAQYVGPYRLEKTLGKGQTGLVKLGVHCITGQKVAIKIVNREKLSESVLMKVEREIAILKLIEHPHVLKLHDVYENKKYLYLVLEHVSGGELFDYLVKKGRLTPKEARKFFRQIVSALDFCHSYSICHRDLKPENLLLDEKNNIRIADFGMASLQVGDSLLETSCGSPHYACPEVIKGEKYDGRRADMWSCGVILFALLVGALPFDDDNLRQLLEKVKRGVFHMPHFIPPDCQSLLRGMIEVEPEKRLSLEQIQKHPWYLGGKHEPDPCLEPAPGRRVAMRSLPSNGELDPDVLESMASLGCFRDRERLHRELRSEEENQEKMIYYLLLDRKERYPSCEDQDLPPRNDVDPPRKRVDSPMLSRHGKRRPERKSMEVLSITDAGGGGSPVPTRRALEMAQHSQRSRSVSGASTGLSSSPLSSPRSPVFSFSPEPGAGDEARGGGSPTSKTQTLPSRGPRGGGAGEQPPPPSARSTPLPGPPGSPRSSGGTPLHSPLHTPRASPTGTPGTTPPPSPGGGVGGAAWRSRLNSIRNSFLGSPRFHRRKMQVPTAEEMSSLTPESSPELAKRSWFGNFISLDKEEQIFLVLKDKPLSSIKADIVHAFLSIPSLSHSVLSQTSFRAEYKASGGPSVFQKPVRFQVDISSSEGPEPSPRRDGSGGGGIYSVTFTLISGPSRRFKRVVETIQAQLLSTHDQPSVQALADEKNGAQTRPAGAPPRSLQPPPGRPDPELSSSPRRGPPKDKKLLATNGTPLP

Compound	read-out	technique	tested at	remaining binding [%]
O=C(c1ccc(Nc2ncc(Cl)c(-c3ccc(Cl)s3)n2)cc1)N1CCC(N2CCCC2)CC1	binding	competition with immobilised ligand	1 µM	57
COc1ccnn2ncc(-c3ccnc(N(C)C)n3)c12	binding	–	1 µM	98
c1cncc(-c2cccc(Nc3nccc(NC4CCCCC4)n3)c2)c1	binding	competition with immobilised ligand	10 µM	84
COc1ncc2cc3ccccc3nc2c1C#N	cell-free assay	competition with immobilised ligand	5 µM	89
Nc1ncc2c(n1)-c1c([nH]c3ccc(C#CC4CC4)cc13)CCCC2	binding	competition with immobilised ligand	1 µM	87
O=C(NCCCN1CCOCC1)c1ccc(Nc2ncc(Cl)c(-c3ccc(Cl)s3)n2)cc1	binding	competition with immobilised ligand	1 µM	75
CS(=O)(=O)c1cc(C2(NC(=O)c3cncc4c3cnn4-c3ccc(F)cc3)CC2)ccn1	cell-free assay	competition with immobilised ligand	1 µM	74
F[C@@H]1CCN(c2nccc(-c3cnn4ncccc34)n2)C1	binding	–	1 µM	100
Cc1cnc(Nc2ccc(C(=O)N3CCC(N4CCCC4)CC3)cc2)nc1-c1cc2ccccc2s1	binding	competition with immobilised ligand	1 µM	100
CN(CCCC(F)(F)F)c1nccc(-c2cnn3ncccc23)n1	binding	–	1 µM	100
Cc1c(NC(=O)c2cc(C(N)=O)nc3cc(F)ccc23)c(C(F)(F)F)nn1Cc1ccc(C#N)cc1	cell-free assay	competition with immobilised ligand	1 µM	100
N[C@H]1CCN(c2nccc(-c3cnn4ncccc34)n2)C1	binding	–	1 µM	81
N#CC1(c2ccccn2)CCN(Cc2cc(C(=O)N3CCCC3)c(=O)n3ccccc23)CC1	cell-free assay	competition with immobilised ligand	1 µM	87
C[C@H]1CCN(c2nccc(-c3cnn4ncccc34)n2)C1	binding	–	1 µM	98
CC(C)CC(=O)N1CCc2nc(-c3ccc(Br)cc3)nc(N(C)Cc3ccccc3)c2C1	cell-free assay	competition with immobilised ligand	0.1 µM	100
CN(c1nccc(-c2cnn3ncccc23)n1)C1CC1	binding	–	1 µM	100
COc1cc(-c2cn(C3CCc4ccccc4N(CC(F)(F)F)C3=O)nn2)ccc1-n1ccc(C)n1 (stereo not shown)	cell-free assay	competition with immobilised ligand	1 µM	81
COc1cnc(Nc2cccc(S(N)(=O)=O)c2)nc1N1CCN(c2ccccc2)C(=O)C1	binding	competition with immobilised ligand	1 µM	100
C[C@H](c1cccc(C#N)c1)n1cc(Cl)cc(C(N)=O)c1=N	cell-free assay	competition with immobilised ligand	1 µM	68
O=C(NCC1CCOCC1)c1n[nH]cc1NC(=O)c1c(F)cccc1F	binding	competition with immobilised ligand	1 µM	100
CO[C@@H](C)c1c(Nc2ccc([C@@H](N(C)C(=O)C3CCS(=O)(=O)CC3)C(F)(F)F)cc2)cnc2cc(Cl)nn12	cell-free assay	competition with immobilised ligand	1 µM	93
CN(C)c1nccc(-c2cnc3ncccn23)n1	binding	–	1 µM	100
